Laboratory results published in ChEMBL document CHEMBL1143333, “Amide derivatives of ethacrynic acid: synthesis and evaluation as antagonists of Wnt/beta-catenin signaling and CLL cell survival” (Bioorg Med Chem Lett, 2009).

Columns and labels:
[1] = Cytotoxicity against human CLL cells after 48 hrs by MTT method; type: functional, cell-based
Method in brief: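 Freshly isolated CLL cells plated at 2.5 × 10^5 per well and exposed to compounds for 48 h. MTT added at 1/10 volume of a 5 mg/mL stock, followed by overnight incubation at 37 °C before read-out of viability.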

[2] = Inhibition of Wnt/beta-catenin signaling in human SW480 cells by fluorimetry

Row | Structure (SMILES) | IC50 [2] [µM] | EC50 [1] [µM]
1 | C=C(CC)C(=O)c1ccc(OCC(=O)Nc2cc(Cl)ccc2C(=O)O)c(Cl)c1Cl | 9.62 | 13.8
2 | C=C(CC)C(=O)c1ccc(OCC(=O)Nc2ccc(C(=O)NC(CCC(=O)OCC)C(=O)OCC)cc2)c(Cl)c1Cl (centres undefined) | 2.61 | 2.1
3 | C=C(CC)C(=O)c1ccc(OCC(=O)NCCc2c[nH]c3ccccc23)c(Cl)c1Cl | 10.7 | 5.9
4 | C=C(CC)C(=O)c1ccc(OCC(=O)Nc2ccc(C(=O)O)cn2)c(Cl)c1Cl | > 50 | 14.9
5 | C=C(CC)C(=O)c1ccc(OCC(=O)NCO[N+](=O)[O-])c(Cl)c1Cl | > 50 | 4.1
6 | C=C(CC)C(=O)c1ccc(OCC(=O)NCC2CCC(C(=O)O)CC2)c(Cl)c1Cl (centres undefined) | > 50 | 8
7 | C=C(CC)C(=O)c1ccc(OCC(=O)Nc2cccc(C(=O)O)c2)c(Cl)c1Cl | 5.85 | 20.6
8 | C=C(CC)C(=O)c1ccc(OCC(=O)Nc2ccc(C(=O)O)c(O)c2)c(Cl)c1Cl | > 50 | > 25
9 | C=C(CC)C(=O)c1ccc(OCC(=O)NCCCN2CCCC2=O)c(Cl)c1Cl | > 50 | 13.8
10 | C=C(CC)C(=O)c1ccc(OCC(=O)NC(CS)C(=O)OCC)c(Cl)c1Cl (centres undefined) | > 50 | 4.8
11 | C=C(CC)C(=O)c1ccc(OCC(=O)NCCO)c(Cl)c1Cl | > 50 | > 25
12 | C=C(CC)C(=O)c1ccc(OCC(=O)Nc2nc(/C(=N\OC)C(=O)O)cs2)c(Cl)c1Cl | > 50 | > 25
13 | C=C(CC)C(=O)c1ccc(OCC(=O)Nc2nc3ccccc3s2)c(Cl)c1Cl | 4.86 | 1.5
14 | C=C(CC)C(=O)c1ccc(OCC(=O)NCCN2CCOCC2)c(Cl)c1Cl | > 50 | 6.4
15 | C=C(CC)C(=O)c1ccc(OCC(=O)Nc2ccc(Cc3ccc(N4C(=O)C5C6C=CC(C6)C5C4=O)cc3)cc2)c(Cl)c1Cl (centres undefined) | 2.93 | 1.8
16 | C=C(CC)C(=O)c1ccc(OCC(=O)NO)c(Cl)c1Cl | 9.89 | 4.5
17 | C=C(CC)C(=O)c1ccc(OCC(=O)Nc2ccc3c(c2)C(O)N=NC3O)c(Cl)c1Cl (centres undefined) | 6.58 | 8.5
18 | C=C(CC)C(=O)c1ccc(OCC(=O)Nc2cc(OC)c(OC)cc2C(=O)O)c(Cl)c1Cl | > 50 | 21.9
19 | C=C(CC)C(=O)c1ccc(OCC(=O)NC2CCN(CC(=O)OC)CC2)c(Cl)c1Cl | > 50 | 10.6
20 | C=C(CC)C(=O)c1ccc(OCC(=O)NCC(=O)O)c(Cl)c1Cl | > 50 | > 25
21 | CCC(C)C(=O)c1ccc(OCC(=O)O)c(Cl)c1Cl (centres undefined) | > 50 | > 25
22 | C=C(CC)C(=O)c1ccc(OCC(=O)O)c(Cl)c1Cl [ETHACRYNIC ACID] | 32.7 | 9.9

Second part, led by results:

Row | IC50 [2] [µM] | Structure (SMILES) | EC50 [1] [µM]
23 | > 50 | C=C(CC)C(=O)c1ccc(OCC(=O)Nc2ccc(CC(=O)O)cc2)c(Cl)c1Cl | 3.2
24 | > 50 | C=C(CC)C(=O)c1ccc(OCC(=O)Nc2ccc(S(=O)(=O)O)cc2)c(Cl)c1Cl | > 25
25 | 3.79 | C=C(CC)C(=O)c1ccc(OCC(=O)Nc2ccc(/C=C/C(=O)OCC)cc2)c(Cl)c1Cl | 1.7
26 | 2.51 | C=C(CC)C(=O)c1ccc(OCC(=O)Nc2ccc(/C=C/C(=O)O)cc2)c(Cl)c1Cl | 3
27 | 4.88 | C=C(CC)C(=O)c1ccc(OCC(=O)Nc2ccc3c(c2)C(=O)NC3=O)c(Cl)c1Cl | 2.5
28 | 2.63 | C=C(CC)C(=O)c1ccc(OCC(=O)Nc2ccc3c(C)cc(=O)oc3c2)c(Cl)c1Cl | 2.8
29 | > 50 | C=C(CC)C(=O)c1ccc(OCC(=O)Nc2ccc(O)cc2)c(Cl)c1Cl | 6.4
30 | 4.76 | C=C(CC)C(=O)c1ccc(OCC(=O)Nc2ccc(C(N)=O)cc2)c(Cl)c1Cl | 3.7
31 | 5.81 | C=C(CC)C(=O)c1ccc(OCC(=O)Nc2ccc(C(=O)O)cc2)c(Cl)c1Cl | 5
32 | 3.8 | C=C(CC)C(=O)c1ccc(OCC(=O)Nc2ccc(O)c(Cl)c2)c(Cl)c1Cl | 5.5
33 | 11.4 | C=C(CC)C(=O)c1ccc(OCC(=O)Nc2ccc(C(=O)OC)cc2)c(Cl)c1Cl | 4.1
34 | 2.97 | C=C(CC)C(=O)c1ccc(OCC(=O)Nc2ccc3c(c2)C(=O)c2ccccc2C3=O)c(Cl)c1Cl | 2.1
35 | 1.81 | C=C(CC)C(=O)c1ccc(OCC(=O)Nc2ccc(/C=C/C(=O)NO)cc2)c(Cl)c1Cl | 2.6
36 | 6.84 | C=C(CC)C(=O)c1ccc(OCC(=O)Nc2ccc(C#N)cc2)c(Cl)c1Cl | 7.8
37 | > 50 | C=C(CC)C(=O)c1ccc(OCC(=O)Nc2ccc(Cl)c(C(=O)O)c2)c(Cl)c1Cl | 15.9
38 | 5.06 | C=C(CC)C(=O)c1ccc(OCC(=O)Nc2ccc(C(C)=O)cc2)c(Cl)c1Cl | 3.9
39 | 2.93 | C=C(CC)C(=O)c1ccc(OCC(=O)Nc2ccc3cc(C(=O)O)ccc3c2)c(Cl)c1Cl | 3.7
40 | 4.42 | C=C(CC)C(=O)c1ccc(OCC(=O)Nc2ccc([C@]3(CC)CCC(=O)NC3=O)cc2)c(Cl)c1Cl | 2.8
41 | 4.23 | C=C(CC)C(=O)c1ccc(OCC(=O)Nc2ccc(O)c([N+](=O)[O-])c2)c(Cl)c1Cl | 7.4
42 | 3.62 | C=C(CC)C(=O)c1ccc(OCC(=O)Nc2ccc3nc[nH]c3c2)c(Cl)c1Cl | 3.2
